Consider 16 compounds from PubChem BioAssay AID588829 (Broad Institute, 2011).

Calls of active or inactive are those of the source.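 Rule for the calls: active = compounds lowering the cell energy light signal whose fitted half-effect dose is at most twice the top tested dose; inconclusive = flat curve with a 30 to 70% drop, or poor fit; inactive = the rest.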

Test system in one assay: not listed separately
Description: viability loss of SR-BI-expressing CHO line – cell-based, CellTiter-Glo luminescence, 24 h, dry powder, set 2, cytotoxicity control for SR-BI HDL uptake inhibitor project, dose response (AID 588829). The note with it: ldlA[mSR-BI] CHO cells viability, CellTiter-Glo ATP luminescence, 24 h; at 30 µM (top of the series). An outline of the steps: (§1)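 Material: ldlA cells expressing mouse scavenger receptor SR-BI / Times: 24 h compound exposure at 37 °C, 10 min reagent incubation / Measure: viability IC50 / Technique: CellTiter-Glo ATP luminescence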
On the technique in general: ATP-based viability assays read luminescence as a measure of living cells.
Regarding `C[C@@H]1CN([C@@H](C)CO)C(=O)Cc2cc(NC(=O)Nc3ccc(C(F)(F)F)cc3)ccc2O[C@@H]1CN(C)S(=O)(=O)c1ccc(Cl)cc1`, the activity change, negative = toxicity is -71.3% (inactive).

The same assay, now with this note: ldlA[mSR-BI] CHO cells viability, CellTiter-Glo ATP luminescence, 24 h; at 35 µM (top of the series).
For `COc1c(NC(=O)C(=O)c2ccc(OCCN3CCOCC3)c3ccccc23)cc(C(C)(C)C)cc1NS(C)(=O)=O`, the activity change, negative = toxicity was -4.11% (inactive).

As for `CC(=O)N1CCc2cc(-c3nc(NC(=O)c4cccc(OC(F)(F)F)c4)sc3C)ccc21`, the activity change, negative = toxicity is -14.1% (inactive).

Consider `COc1ccc(-c2cc(CC(=O)N(C3CCCCC3)C(C)C(=O)NC3CCCC3)no2)cc1OC` (stereo unspecified), for which the activity change, negative = toxicity was 13.9% (inactive).

Turning to `CC(C)(Sc1cc(C(C)(C)C)c(O)c(C(C)(C)C)c1)Sc1cc(C(C)(C)C)c(O)c(C(C)(C)C)c1`, the activity change, negative = toxicity is 14.8% (inactive).

On to `CCNC(=O)N1CCc2cc(-c3csc(NC(=O)c4cc(OC)cc(OC)c4)n3)ccc21`, for which the activity change, negative = toxicity was 9.7% (inactive).

Regarding `Cc1ccc2oc(-c3cccc(NC(=O)c4cc(-n5cnnc5)ccc4Cl)c3)nc2c1`, the activity change, negative = toxicity is -6.36% (inactive).

Turning to `COc1cc(OC)cc(C(=O)Nc2nc(-c3ccc4c(c3)CCN4C(=O)CN(C)C)cs2)c1`, the activity change, negative = toxicity was 8.9% (inactive).

On to `CCC(=O)N1CCc2cc(-c3csc(NC(=O)c4cccc(OC)c4)n3)ccc21`, for which the activity change, negative = toxicity is 2.38% (inactive).

For the compound `CC1CCC/C=C/C2CC(O)CC2C(O)/C=C\C(=O)O1` (stereo unspecified), the activity change, negative = toxicity was -13.3% (inactive).

`COCC(=O)N1CCc2cc(-c3csc(NC(=O)c4cc(OC)cc(OC)c4)n3)ccc21`: the activity change, negative = toxicity was 10.9% (inactive).

On to `CCC(=O)N1CC(C)(C)c2cc(-c3csc(NC(=O)c4cc(OC)cc(OC)c4)n3)ccc21`, for which the activity change, negative = toxicity is 1.55% (inactive).

Turning to `C[C@@H]1CN([C@H](C)CO)C(=O)c2cc(NC(=O)Cc3cn(C)c4ccccc34)ccc2O[C@H]1CN(C)S(=O)(=O)c1ccc(Cl)cc1`, the activity change, negative = toxicity was 3.86% (inactive).

Regarding `COc1cc(OC)cc(C(=O)Nc2nc(-c3ccc4c(c3)CCN4C(=O)OC(C)(C)C)cs2)c1`, the activity change, negative = toxicity is 12.9% (inactive).

For `C[C@H](C(=O)NC1CCCC1)N(C(=O)Cn1nnc(-c2ccc3c(c2)OCO3)n1)C1CCCCC1`, the activity change, negative = toxicity is 11.2% (inactive).

Another assay concerns ldlA[mSR-BI] CHO cells viability, CellTiter-Glo ATP luminescence, 24 h. Described as above.
Details: not given
An outline of the steps: as §1
One may read the IC50 as the midpoint of a concentration-inhibition curve. Regarding `CCCCCCC1CCC/C1=N\NC(N)=S` (stereo unspecified), the IC50 is 9.05 µM.
